Laboratory results taken from ChEMBL document CHEMBL3351931, “Synthesis of natural-like acylphloroglucinols with anti-proliferative, anti-oxidative and tube-formation inhibitory activity” (Eur J Med Chem, 2014).
Activity calls are given as the source filed them. No cut-off for these calls is given here.

Key:
[1] = Antiproliferative activity against human HMEC1 cells after 72 hrs; assay type: functional, cell-based; details: HMEC-1, 72 h
Summary of the method: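 SV-40T-transfected HMEC-1 seeded 1.5 × 10³ cells/well in ECGM with 10% FCS, supplement mix and antibiotics, 37 °C, 5% CO2. After 24 h, a reference plate was crystal-violet stained for baseline. The remaining cells were given increasing compound concentrations (DMSO stock) for 72 h, then crystal violet stained and read at 540 nm. 0.1% DMSO in ECGM served as negative control. IC50 ± SD from three independent experiments with different passages, hexaplicates per concentration.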

[2] = Antioxidant activity in phosphate buffer assessed as trolox equivalents ratio at pH 7.4 after 15 mins by ORAC-fluorescein assay; assay type: physicochemical; details: pH 7.4, 0.25 h
Summary of the method: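 ORAC-FL: fluorescein probe (final 300 nM) in 75 mM phosphate buffer pH 7.4; antioxidant (test compounds 1–5 µM, five concentrations; Trolox 1–8 µM standards) preincubated with fluorescein 15 min at 37 °C. Reaction started with AAPH (final 12 mM). Fluorescence read every min for 80 min (ex 485/em 536 nm). AUC converted to Trolox equivalents; quadruplicate, ≥4 independent assays.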

[3] = system: HMEC-1; experiment: Antiangiogenic activity in HMEC1 assessed as inhibition of tube formation at 6.25 to 50 uM after 19 hrs by matrigel assay; assay type: functional; details: Homo sapiens
[4] = system: HMEC-1; experiment: Antiangiogenic activity in HMEC1 assessed as inhibition of tube formation at 12.5 to 100 uM after 19 hrs by matrigel assay; assay type: functional; details: Homo sapiens

Ratio [2]	SMILES	IC50 [1]	inhibition [3]	inhibition [4]
2.1	COc1cc(C(=O)c2c(O)cc3c(c2O)CCC(C)(C)O3)cc(O)c1O	7.6 µM	–	–
0.4	CCC(C)C(=O)c1c(O)cc(O)c(C/C=C(\C)CCC=C(C)C)c1O (stereo not drawn)	11 µM	Active	–
2.8	CC1(C)CCc2c(cc(O)c(C(=O)c3ccc(O)c(O)c3)c2O)O1	0.88 µM	–	–
1	CC(=O)c1c(O)cc(O)c(C/C=C(\C)CCC=C(C)C)c1O	22.5 µM	–	–
0.6	CCC(=O)c1c(O)cc(O)c(C/C=C(\C)CCC=C(C)C)c1O	22.4 µM	–	–
2.3	COc1cc(O)c(CC=C(C)C)c(O)c1C(=O)/C=C/c1ccc(O)cc1 [XANTHOHUMOL]	–	–	–
0.3	CCCC(C)C(=O)c1c(O)cc(O)c(C/C=C(\C)CCC=C(C)C)c1O (stereo not drawn)	8.7 µM	–	–
6.6	CC1(C)CCc2c(cc(O)c(C(=O)c3ccc(O)cc3)c2O)O1	53.8 µM	–	–
1.3	COc1ccc(C(=O)c2c(O)cc3c(c2O)CCC(C)(C)O3)cc1OC	48 µM	–	Active
0.3	CCC(C)C(=O)c1c(O)cc(O)c2c1OC(C)(CCC=C(C)C)CC2 (stereo not drawn)	–	–	–
0.8	CC(=O)c1c(O)cc(O)c2c1OC(C)(CCC=C(C)C)CC2 (stereo not drawn)	20.3 µM	–	–
0.8	CC(C)=CCC/C(C)=C/Cc1c(O)cc(O)c(C(=O)C(C)C)c1O	21 µM	–	–
1.2	CCC(C)C(=O)c1c(O)cc2c(c1O)CCC(C)(C)O2 (stereo not drawn)	29.3 µM	–	–
3	CC1(C)CCc2c(cc(O)c(C(=O)c3cc(O)cc(O)c3)c2O)O1	25.5 µM	–	–
1.1	COc1ccc(C(=O)c2c(O)cc3c(c2O)CCC(C)(C)O3)cc1	43.4 µM	–	–
3	COc1cc(C(=O)c2c(O)cc3c(c2O)CCC(C)(C)O3)cc(OC)c1O	23.9 µM	–	–
–	COc1cc(C(=O)c2c(O)cc3c(c2O)CCC(C)(C)O3)cc(OC)c1OC	51.5 µM	–	–
